Screening data: PubChem BioAssay, several laboratories
Dynein cargo inh: dynein cargo transport inhibition; z-score, hits read low; 220,000 compounds, 0.47% hits; 3617.4 mouse cells, GR-EGFP nuclear translocation imaging; test concentration mostly 20 µM; stimulated with dexamethasone, 1 µM; active compounds read low;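 active = plate z-score of nuclear minus cytoplasmic receptor signal below a set negative limit, without overly bright fluorescence or cell loss, cut at about -3.5 in these data, passing the limit was not always enough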;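 also: z-score of nuclear minus cytoplasmic ring GR-EGFP intensity difference per well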
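Also added: dexamethasone, 1.0 µM final. Medium: tet-free, stripped-serum medium. Detection: fixed, Hoechst-stained cells imaged at 10x for EGFP. Read-out: nuclear-to-cytoplasmic GR-EGFP distribution per well. Times: induction 48 h, compound 1 h, agonist 30 min.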
UPR XBP1 act: activators of adaptive arm of unfolded protein response (XBP1); CHO-XBP1 luciferase reporter, IRE1-XBP1 UPR activation, luminescence; percent of tunicamycin response, DMSO as zero; activation, % at 20 µM; 330,000 compounds, 0.33% hits; AID 463104;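 active = versus positive control, 20 µM dose yields 30% or more activation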;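 also: 100% = tunicamycin at 10 µg/mL and 0% = DMSO only wells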
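Material: CHO cell line with stable XBP1 luciferase reporter; buffer or medium: F12 medium containing 10% fetal bovine serum; compound: single point, 20 µM final compound, 1% DMSO; incubation: 6 h treatment, 37 °C; measured by: glow luminescence from Steady-Glo reagent; evaluation: activation, % of tunicamycin; control set: tunicamycin high, DMSO low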
L major viab: Leishmania major promastigote growth inhibition; 200,000 compounds, 9% hits; Leishmania major promastigotes, resazurin fluorescence viability; inhibition, % at 10 µM; AID 1063; in the data active = inhibition above about 50%;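 also: promastigotes grown with compound for 44 hours at 28 °C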
CHOP inh: inhibitors of CHOP induction in ER stress response | CHO-K1 CHOP-promoter luciferase, tunicamycin-induced, 15-18 h | inhibition, % at 10 µM | 220,000 compounds, 3.8% hits;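 active = compounds that reduced the stress-induced luciferase reporter signal by more than about 70% of percent inhibition, limit read from the data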;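 also: 0% = tunicamycin plus vehicle and 100% = wells without tunicamycin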
UPR CHOP act: activators of apoptotic arm of unfolded protein response (CHOP). CHO-CHOP luciferase reporter, UPR activation, luminescence; percent of tunicamycin response over DMSO baseline. 330,000 compounds, 0.34% hits. activation, % at 10 µM;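 active = at 10 µM dose, activation of 40% or more, normalized to positive control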;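 also: 100% = tunicamycin at 10 µg/mL and 0% = DMSO alone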
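Assay system: CHO cells with stable CHOP pathway luciferase reporter; Buffer or medium: F12 plus 10% serum; Times: 16-18 h cell attachment, then 6 h compound exposure, 37 °C; Signal: luciferase luminescence; Read-out basis: percent activation relative to tunicamycin control; Control set: tunicamycin high control, DMSO low control.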
T cruzi repl: blocks replication of Trypanosoma cruzi. T. cruzi beta-gal in NIH3T3, luminescence, 90 h. inhibition, % (concentration not given with the values). 300,000 compounds, 1.4% hits. AID 1885;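 active = mean inhibition across valid replicates above about 55%, limit read from the data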;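 also: signal also drops with host cell toxicity which is not excluded here; 0% = plate median of DMSO wells and 100% = zero luminescence signal; higher percent means less beta-gal luminescence so fewer parasites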
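System – NIH/3T3 host cells with β-galactosidase reporter T. cruzi · Doses – single 50 nL compound addition per well in DMSO · Reagent – 5000 T. cruzi trypomastigotes/well · Medium – Low-serum DMEM with 2% FBS · Timing – ≥90 h infection period, 3 h prior cell attachment · Evaluation – parasite load inhibition, % · Technique – GalScreen luminescence, 60 min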
Active calls of the source: *; / = not tested or not shown. This excerpt belongs to a sample that is enriched for hits.

SMILES	Dynein cargo inh	UPR XBP1 act	L major viab	CHOP inh	UPR CHOP act	T cruzi repl
COc1ccc(C(CNC(=O)c2cccc(S(=O)(=O)NCc3ccccc3)c2)N2CCOCC2)cc1 (configuration not stated)	/	-0.9	/	/	1.2	7.9
CC(C)c1ccccc1NC(=O)COC(=O)/C=C/c1cccc([N+](=O)[O-])c1	-0.391	1.0	-5.8	22.3	2.1	9.1
CCNc1ccccc(C(=O)/C=C/c2ccc3c(c2)OCO3)c1=O	-3.02	-4.8	63.4*	-14.9	-1.9	-14.8
COC(=O)c1ccc(CN2CCN(CCC(C)C)C(CCO)C2)cc1 (configuration not stated)	-0.894	-1.1	62.0*	-0.8	-2.4	20.3
CN1c2ccccc2C(C)(C)C12CC(c1cccc(S(=O)(=O)N3CCCC3)c1)=NO2 (configuration not stated)	1.68	0.0	72.6*	21.2	2.0	-9.1
S=C(c1ccc(-c2cc(Cl)ccc2Cl)o1)N1CCCCC1	0.00469	-1.4	54.4*	16.8	1.9	0.5
CC(C(=O)Nc1ccc2c(c1)OCO2)N1CCC(N2CCCCC2)CC1 (configuration not stated)	/	-0.7	/	/	-0.1	/
O=[N+]([O-])c1ccc(Sc2nnnn2-c2ccccc2)c(Cl)c1	-0.33	0.1	89.8*	-19.8	-1.0	41.9
O=C(Nc1ccccc1OC(F)F)c1ccc(-n2cncn2)c([N+](=O)[O-])c1	/	-0.7	/	/	-0.8	-9.6
COCCCNCCOCCOc1ccc(C)cc1[N+](=O)[O-]	0.184	-0.4	93.6*	-16.0	-1.7	20.7
COc1ccc(C(CC(=O)c2ccc(C)cc2)Nc2ccc([N+](=O)[O-])cc2)cc1 (configuration not stated)	-0.344	-4.7	96.4*	18.6	0.8	1.7
Fc1ccc(NC(=S)Nc2cc(-c3ccccc3)[nH]n2)cc1Cl	-0.0203	-1.8	20.5	70.5*	-0.1	34.3
CC(=O)c1cccc(CN2CCC(CO)(CCOc3ccccc3)CC2)c1	/	-0.1	/	/	-0.9	-2.3
COc1ccc(NS(=O)(=O)c2cccc(C(=O)NCC(c3cccs3)N3CCOCC3)c2)cc1 (configuration not stated)	/	-2.2	/	/	2.2	/
CCn1c(CNC(=O)COc2ccc(C(C)C)cc2)nnc1SCC(=O)Nc1ccccc1C(C)C	-1	-3.2	76.3*	61.8	2.6	-11.4
C/C(CC(=O)Nc1ccc(Cl)c(Cl)c1)=N\NC(N)=S	-0.172	1.1	62.3*	-16.9	1.3	0.9
O=C(CSc1nc2c(sc3ccccc32)c(=O)n1CCO)NCc1ccco1	1.02	-0.2	-2.5	-33.2	-1.2	8.4
O=C(CCN(CCO)Cc1ccccc1)Nc1ccc(Br)cc1	-3.75	1.9	18.8	-9.2	-0.2	-16.6
Cc1c(C(=O)Nc2ccc(Cl)cc2)c2ccccn2c1C(=O)c1ccccc1	0.733	-3.6	0.2	4.3	1.1	11.1
COc1ccc(Cn2c(=S)[nH]c3cc(OC)c(OC)cc3c2=O)cc1	0.235	19.9	3.2	83.3*	6.8	8.2
COc1ccc(C(=O)CC(c2ccccc2)S(=O)(=O)c2ccc(C)cc2)cc1 (configuration not stated)	-0.689	-2.9	40.5	2.5	4.7	0.8
COCc1ccc(C(=O)NC2CCCc3c2cnn3-c2cc(C)cc(C)c2)s1 (configuration not stated)	/	-4.5	/	/	-1.2	23.2
CC(C)N(C)Cc1nnnn1CC(=O)N(C)Cc1ccc(F)cc1	/	-3.1	/	/	1.8	-7.2
Cc1ccc(N2C(=O)C3CC(c4ccccc4)=C4C5C=CC(C6C(=O)N(c7ccc(C)cc7)C(=O)C56)C4C3C2=O)cc1 (configuration not stated)	1.31	0.1	97.7*	39.5	0.5	43.2
CC1/C(=C\c2ccc(Cl)cc2)C(=O)C2CC1C2(C)C (configuration not stated)	-0.932	-1.9	-4.2	76.1*	2.6	-10.5
COc1cc2c(cc1OC)[C@@H](c1ccccc1)CN(C)CC2	/	/	/	39.5	/	/
CN1CCN(CCCc2c3c(cc4c2CCC4)CCC3)CC1	-1.55	0.6	31.1	3.5	0.2	62.4*
CC(C)(C)NCc1cc(Br)ccc1OCc1cccs1	-0.302	-0.8	21.1	-11.3	1.8	-7.1
O=C(Nc1ccccc1N1CCCC1)c1cc2ccccc2o1	-0.786	5.1	19.4	21.7	2.4	11.3
COc1ccc(CNc2cccc(F)c2)cc1Br	-0.726	-2.0	-1.5	86.2*	1.0	6.8
